Source: PubChem BioAssay (The Scripps Research Institute Molecular Screening Center)
NPY-Y1 PAM-ag = human NPY-Y1 potentiation or agonism, primary screen | activation, % at 3.6 µM | AID 1304 | 220,000 compounds, 0.37% hits | P25929 | NPY-Y1 expressing cells, potentiator/agonist activation; in the data active = activation above about 33%, passing the limit was not always enough;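 note: cells stimulated with NPY at EC10 then isoproterenol at EC100; 0% = low agonist plus stimulus and 100% = saturating agonist plus stimulus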
Target sequence (P25929 whole entry, looked up): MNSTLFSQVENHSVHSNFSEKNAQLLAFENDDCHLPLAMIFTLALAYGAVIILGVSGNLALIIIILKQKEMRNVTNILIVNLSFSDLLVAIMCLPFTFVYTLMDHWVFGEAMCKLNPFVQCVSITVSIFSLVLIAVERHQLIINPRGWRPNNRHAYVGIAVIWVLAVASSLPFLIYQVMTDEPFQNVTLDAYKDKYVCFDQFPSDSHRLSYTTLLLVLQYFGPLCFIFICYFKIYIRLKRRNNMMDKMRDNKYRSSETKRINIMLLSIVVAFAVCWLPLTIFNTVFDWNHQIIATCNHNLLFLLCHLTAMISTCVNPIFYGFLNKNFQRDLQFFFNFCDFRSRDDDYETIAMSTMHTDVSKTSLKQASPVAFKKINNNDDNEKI
NPY-Y1 antag = NPY-Y1 (human) receptor antagonism. P25929. HEK293-CNG Y1 cells, membrane potential fluorescence; NPY at EC95, then isoproterenol. 200,000 compounds, 1% hits. AID 1040. inhibition, % at 3.6 µM;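 active = inhibition above the campaign mean inhibition of all tested compounds plus 3 SD, cut at about 20% in these data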;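 note: 0% = DMSO wells given NPY plus isoproterenol and 100% = isoproterenol alone without NPY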
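Material: HEK293 Y1/CNG channel cell line; also added: NPY (25 nM), isoproterenol (1 µM), Ro 20-1724 (25 µM); doses: one concentration, 3.6 µM, in 0.4% DMSO; schedule: compound incubation 1 h at room temperature, readout 45 min post-stimulation; technique: membrane potential fluorescence; measure: fluorescence ratio normalized to % inhibition between controls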
NPY-Y2 PAM-ag = potentiates or activates human NPY-Y2 receptor; cells expressing NPY-Y2, potentiator/agonist read-out; activation, % at 3.6 µM; 220,000 compounds, 0.45% hits; AID 1359; in the data active = activation above about 27%;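 note: cells stimulated with NPY near EC25 plus isoproterenol at EC100; 0% = vehicle plus submaximal agonist and 100% = vehicle plus saturating agonist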
NPY-Y2 antag = blocks the human neuropeptide Y Y2 receptor. 140,000 compounds, 0.99% hits. inhibition, % at 2.7 µM. AID 793. P49146. NPY-Y2 expressing cells, antagonist mode;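 note: 0% = vehicle with agonist challenge and 100% = reference antagonist with challenge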
NPY1 antag conf = confirmation of human neuropeptide Y receptor Y1 antagonists | inhibition, % at 3.6 µM | AID 1254 | HEK293-CNG NPY-Y1, membrane potential fluorescence, cAMP; NPY challenge against isoproterenol-raised cAMP | shares compounds with NPY-Y1 antag | 1,200 compounds, 21% hits; in the data active = inhibition above about 20%;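 note: 0% = vehicle with agonist plus stimulus and 100% = stimulus alone without agonist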
NPY-Y2 antag ct = counter-screen for NPY-Y1 antagonists: human NPY-Y2 antagonism; shares compounds with NPY-Y1 antag; HEK293 NPY-Y2 CNG membrane potential fluorescence; cells given NPY, then isoproterenol; inhibition, % at 3.6 µM; 1,200 compounds, 28% hits; AID 1255;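 note: 0% = DMSO with agonist challenge and 100% = reference antagonist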
Starred values were filed as active, the others as inactive; . = not tested or not shown. Only some compounds are listed: those with a hit (about 1.8% of all), similar ones and a draw of the others. Cut-off read from the data, not from the text of the source, unless noted: active = inhibition above about 17%; inactive = the rest.

SMILES	NPY-Y1 PAM-ag	NPY-Y1 antag	NPY-Y2 PAM-ag	NPY-Y2 antag	NPY1 antag conf	NPY-Y2 antag ct
O=C(N/N=C/c1ccc(O)cc1)Nc1cccc2nsnc12	12.3	2.4	11.6	.	.	.
CCC(Oc1ccc(C)c(C)c1)C(=O)O (stereo unspecified)	-6.1	23.2*	-3.2	5.8	5.5	5.9
CCOc1cccc2sc(N(CCCN(C)C)C(=O)Cc3ccccc3)nc12	5.0	2.7	12.6	.	.	.
COc1ccccc1Nc1nc(N)nc(CN2CCC(Cc3ccccc3)CC2)n1	-23.2	25.1*	-21.1	11.7	14.2	22.2*
CC(=O)NC(C)CCc1ccccc1 (stereo unspecified)	-7.2	.	-11.5	.	.	.
Cc1cc(=O)[nH]c(N/N=C/c2ccc(OC(=O)c3cccnc3)cc2)n1	5.0	2.0	4.4	.	.	.
CCOc1cc(-c2noc(N)c2C(=O)OC)cc(OCC)c1OCC	-30.2	22.2*	-7.0	7.5	6.3	3.9
O=C(O)CCC(=O)N1CCc2cc(S(=O)(=O)NC3CCCC3)ccc21	0.6	-2.1	13.4	0.2	.	.
CCCCOc1cccc(OCCCC)c1C(=O)Nc1cc(C)on1	-55.0	51.3*	-9.8	11.1	21.7*	7.8
Fc1cccc(Cc2noc(CN3CCN(C4CCc5ccccc5C4)CC3)n2)c1 (stereo unspecified)	-15.2	23.5*	-20.2	.	17.1	12.6
COc1ccc(-n2c(CCC(=O)O)ccc2-c2ccccc2)cc1	-2.4	26.6*	-22.6	.	12.8	12.2
O=c1c2ccccc2oc2nc(-c3cccs3)n(CCc3ccccc3)c(=O)c12	-18.3	1.1	-6.1	0.6	.	.
c1ccc(-c2nc3cnccn3c2Nc2ccc3c(c2)OCCO3)cc1	-24.8	36.9*	-1.1	12.0	4.8	5.0
CC1CC(C)CN(C2CCN(Cc3cccnc3)CC2)C1 (stereo unspecified)	-0.1	20.8*	7.5	1.1	-0.2	4.2
Cc1ccc(SCCC(=O)OCC(=O)NCC2CCCCC2)cc1	-64.4	36.0*	-35.8	.	13.7	9.2
CCn1c(/C=C/N(C(C)=O)c2ccccc2)[n+](CCCS(=O)(=O)[O-])c2cc(Cl)c(Cl)cc21	-13.3	1.0	-6.4	.	.	.
CC1CCCCC1NC(=O)CN1C(=O)NC(Cc2ccccc2)(Cc2ccccc2)C1=O (stereo unspecified)	-37.1	24.4*	-25.4	16.2	31.4*	27.9*
COCc1cc(C)nc2sc(C(=O)NN)c(-n3cccc3)c12	-4.7	0.6	-19.8	.	.	.
c1ccc2c(NC3CCCC3)nnc(NC3CCCC3)c2c1	-0.8	23.4*	-1.7	11.8	1.1	34.9*
COc1ccc(-c2cc(C(=O)Nc3ccccc3N3CCOCC3)c3ccccc3n2)cc1OC	-40.9	29.6*	-40.3	.	16.6	13.9
Cc1ccsc1C(=O)OCC(=O)N1CCc2ccccc2C1	1.3	2.6	19.4	.	.	.
CCN1CCN(c2ccc(NC(=O)c3ccc4c(c3)[nH]c(=O)n4Cc3ccc(F)cc3)cc2)CC1	-5.3	-3.3	-0.3	0.2	.	.
CC(O)c1nc2ccccc2n1CC(=O)Nc1ccc(F)cc1Cl (stereo unspecified)	13.9	-7.6	9.9	.	.	.
O=C(/C=C/c1ccccc1[N+](=O)[O-])N1CCN(C(=O)c2ccco2)CC1	19.5	2.6	8.5	.	.	.
CCOc1cc(C=O)cc(Cl)c1OCC(N)=O	6.8	8.1	-2.3	.	.	.
SMILES	NPY-Y1 PAM-ag	NPY-Y1 antag	NPY-Y2 PAM-ag	NPY-Y2 antag	NPY1 antag conf	NPY-Y2 antag ct
O=[N+]([O-])c1cc2c(c(CSc3ncccn3)c1)OCOC2	3.9	24.0*	-7.4	.	3.1	6.2
CCOC(=O)c1c(C)n(C)c2cc(Br)c(O)c(O)c12	-5.0	.	-14.2	.	.	.
CSCCC(NC(=O)COc1cccc2ccccc12)C(=O)O (stereo unspecified)	-26.4	.	-20.7	.	.	.
Cc1ccccc1N/C(SCc1ccc(Cl)cc1)=C(/C#N)C(=O)NCc1ccco1	-10.5	34.0*	-38.9	12.2	11.6	8.2
CN1CCN(CCCC(=O)c2ccc(C3CCCC3)cc2)CC1	-51.4	26.3*	-10.8	10.9	10.6	15.5
CN(C)c1ccc(C(=O)OCc2ccccc2)cc1	-31.1	7.3	-16.9	7.7	.	.
CCN1CCCC1CNC(=O)C1CCN(Cc2nc(-c3cccc(Br)c3)oc2C)CC1 (stereo unspecified)	-21.5	20.9*	-25.9	10.6	9.3	16.1
